This is an account of results in ChEMBL document CHEMBL2057133, “A 20S combined with a 22R configuration markedly increases both in vivo and in vitro biological activity of 1α,25-dihydroxy-22-methyl-2-methylene-19-norvitamin D3” (J Med Chem, 2012).

The target in assay [1] is T1, Vitamin D3 receptor (Rattus norvegicus) (UniProt P13053).
T1 sequence (whole entry): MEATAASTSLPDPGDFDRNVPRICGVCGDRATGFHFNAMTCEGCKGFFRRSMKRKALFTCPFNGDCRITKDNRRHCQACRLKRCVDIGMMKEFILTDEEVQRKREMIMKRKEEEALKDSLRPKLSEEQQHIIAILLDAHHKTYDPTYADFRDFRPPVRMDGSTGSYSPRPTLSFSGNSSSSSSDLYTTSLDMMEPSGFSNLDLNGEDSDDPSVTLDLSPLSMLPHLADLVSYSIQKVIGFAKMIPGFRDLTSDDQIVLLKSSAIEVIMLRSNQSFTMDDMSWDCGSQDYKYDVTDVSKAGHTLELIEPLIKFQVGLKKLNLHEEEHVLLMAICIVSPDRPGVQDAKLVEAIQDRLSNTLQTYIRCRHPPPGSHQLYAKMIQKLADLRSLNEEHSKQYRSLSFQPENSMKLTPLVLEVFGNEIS
The assay is described as follows: Activation of VDR-mediated 24-hydroxylase transcription in rat osteosarcoma cells after 16 hrs by luciferase reporter gene assay. (In general: Reporter assays use an easily measured gene product as a stand-in for the process of interest.)

For assay [2], the system named is HL-60. The assay is described as follows: Ratio of 1alpha,25-(OH)2D3 ED50 to compound ED50 for induction of human HL60 cell differentiation. In kind it is functional. In short, it runs like this: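 HL-60 promyelocyte differentiation to monocytes was scored as the percentage of cells reducing nitro blue tetrazolium. ED50 is the concentration giving 50% maturation, from dose-response curves; the experiment was done twice in duplicate. The ratio is the average of 1α,25-(OH)2D3 ED50 over analogue ED50.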

Assay [3] has as its system HL-60. The experiment in a line: Induction of human HL60 cell differentiation after 4 days by NBT reduction assay. Conditions: HL-60, 96 h, read-out: ED50 (the source's name). In kind it is functional.
Assay [4] addresses T2, Vitamin D3 receptor (Rattus norvegicus, UniProt P13053).
T2 sequence (P13053 whole entry): T1 sequence (whole entry)
The assay is described as follows: Displacement of [3H]-1alpha,25(OH)2D3 from recombinant rat VDR after overnight incubation by scintillation counting. Summed up:
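Competition assay using full-length recombinant rat VDR with radiolabeled 1α,25-(OH)2D3 at 1 nM. Ki was derived from dose-response curves using a Kd of 0.2 nM. Run in duplicate on two separate occasions.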
A general note: Loss of bound radioactivity is the signal in a displacement assay; it reports binding, not function.

For assay [5], the system named is Rattus norvegicus. The experiment in a line: Calcium mobilization in vitamin-D deficient weanling Sprague-Dawley rat bone assessed as increase in serum calcium level at 32 to 35100 pmol, ip administered every 24 hrs for 4 consecutive days measured 24 hrs post last dose relative to vehicle treated control. The class given is functional, organism-based. Summed up: (§1)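 Male weanling Sprague-Dawley rats were fed Diet 11 (0.47% Ca) + AEK oil for 1 week, then 0.02% Ca + AEK oil for 3 weeks, then 0.47% Ca for 1 week, then 0.02% Ca for 2 weeks. Dosing began in the last week on 0.02% Ca: four daily intraperitoneal doses. Serum calcium was measured in neck blood 24 h after the last dose and expressed as the difference from vehicle controls. Mean ± SEM of 6 values.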
For orientation: Calcium flux is commonly read through the fluorescence of an indicator in the cells.

Assay [6] has as its system Rattus norvegicus. The experiment in a line: Calcium mobilization in vitamin-D deficient weanling Sprague-Dawley rat intestine assessed as increase in serosal/mucosal calcium level at 32 to 35100 pmol, ip administered every 24 hrs for 4 consecutive days measured 24 hrs post last dose by everted gut sac method relative to vehicle treated control. In kind it is functional, organism-based.

Assay [7] concerns Rattus norvegicus. The experiment in a line: Calcium mobilization in vitamin-D deficient weanling Sprague-Dawley rat intestine assessed as increase in serosal/mucosal calcium level at 32 to 7020 pmol, ip administered every 24 hrs for 4 consecutive days measured 24 hrs post last dose by everted gut sac method relative to vehicle treated control. The class given is functional, organism-based.

In assay [8] the test system is Rattus norvegicus. The experiment in a line: Calcium mobilization in vitamin-D deficient weanling Sprague-Dawley rat bone assessed as increase in serum calcium level at 32 to 70200 pmol, ip administered every 24 hrs for 4 consecutive days measured 24 hrs post last dose relative to vehicle treated control. The class given is functional, organism-based. Summed up: as §1

Assay [9] relates to Rattus norvegicus. The experiment in a line: Calcium mobilization in vitamin-D deficient weanling Sprague-Dawley rat intestine assessed as increase in serosal/mucosal calcium level at 32 to 2340 pmol, ip administered every 24 hrs for 4 consecutive days measured 24 hrs post last dose by everted gut sac method relative to vehicle treated control. In kind it is functional, organism-based.

The test system of assay [10] is Rattus norvegicus. The experiment in a line: Calcium mobilization in vitamin-D deficient weanling Sprague-Dawley rat bone assessed as increase in serum calcium level at 32 to 2340 pmol, ip administered every 24 hrs for 4 consecutive days measured 24 hrs post last dose relative to vehicle treated control. In kind it is functional, organism-based. Summed up: as §1

Active and inactive are the calls of the source. The calls are words filed in the database; no cut-off is given here.

On to `C=C1[C@H](O)CC(=C/C=C2\CCC[C@]3(C)[C@@H]([C@@H](C)CCCC(C)(C)O)CC[C@@H]23)C[C@H]1O` [DP001], for which the ED50 in assay [1] is 0.007 nM. The “Ratio ED50” value in [2] is listed as 25. Moreover, in assay [3], the EC50 worked out at 0.08 nM.

In general, Ki refers to the equilibrium dissociation constant of an inhibitor or competing ligand from its target. With `C=C1[C@H](O)CC(=C/C=C2\CCC[C@]3(C)[C@@H]([C@H](C)C(C)(C)CCC(C)(C)O)CC[C@@H]23)C[C@H]1O`, in assay [4], the Ki stood at 0.02 nM. Moreover, the outcome in assay [5] and in [6] was inactive. Moreover, the ED50 in assay [1] is 0.03 nM. Also, the “Ratio ED50” value in assay [2] is recorded as 2.2. In [3], the EC50 came out at 0.9 nM.

As for `C=C1[C@H](O)CC(=C/C=C2\CCC[C@]3(C)[C@@H]([C@@H](C)C(C)(C)CCC(C)(C)O)CC[C@@H]23)C[C@H]1O`, the Ki in assay [4] is 0.06 nM. Besides, the outcome in assay [5] and in assay [6] was inactive. In [1], this compound yielded an ED50 of 0.6 nM. Moreover, the “Ratio ED50” value in assay [2] came to 2. In addition, the EC50 in assay [3] worked out at 1 nM.

For the compound `C=C1/C(=C\C=C2/CCC[C@]3(C)[C@@H]([C@H](C)CCCC(C)(C)O)CC[C@@H]23)C[C@@H](O)C[C@@H]1O`, the outcome in assay [7] and in assay [8] was Active.

With `C=C1[C@H](O)CC(=C/C=C2\CCC[C@]3(C)[C@@H]([C@@H](C)[C@H](C)CCC(C)(C)O)CC[C@@H]23)C[C@H]1O`, the Ki in assay [4] is 0.04 nM. This compound also registered an ED50 in [1] of 0.007 nM. For the same compound, in assay [2], the “Ratio ED50” value is 100. The outcome in [9] and in [10] was Active. Further, the EC50 in [3] came out at 0.02 nM.

For the compound `C=C1[C@H](O)CC(=C/C=C2\CCC[C@]3(C)[C@@H]([C@@H](C)[C@@H](C)CCC(C)(C)O)CC[C@@H]23)C[C@H]1O`, in assay [4], the Ki worked out at 10 nM. Besides, the outcome in assay [5] and in assay [6] was Active. In [1], this compound had an ED50 of 4 nM. Moreover, the “Ratio ED50” value in [2] amounted to 0.1. Moreover, the EC50 in assay [3] is 20 nM.

With `C=C1[C@H](O)CC(=C/C=C2\CCC[C@]3(C)[C@@H]([C@H](C)[C@H](C)CCC(C)(C)O)CC[C@@H]23)C[C@H]1O`, the Ki in assay [4] came to 0.2 nM. The result in assay [5] and in assay [6] was Active. For the same compound, the ED50 in assay [1] came out at 5 nM. For the same compound, the “Ratio ED50” value in assay [2] worked out at 0.2. Also, the EC50 in assay [3] is 10 nM.

As to `C=C1[C@H](O)CC(=C/C=C2\CCC[C@]3(C)[C@@H]([C@H](C)[C@@H](C)CCC(C)(C)O)CC[C@@H]23)C[C@H]1O`, the Ki in [4] was 0.1 nM. In addition, the outcome in assay [5] and in assay [6] was inactive. For the same compound, the ED50 in assay [1] was 0.2 nM. Further, the “Ratio ED50” value in [2] was 2.2. Besides, the EC50 in assay [3] came out at 0.9 nM.
